The source of these data is ChEMBL document CHEMBL1123752, “Hexahydro-1H-1-pyrindines from acid rearrangement of 9-alkylidene-5-(m-methoxyphenyl)-2-methylmorphans. A new structural type of narcotic antagonists” (J Med Chem, 1987).

The source made the active and inactive calls. The calls are words filed in the database; no cut-off is given here.

Experiment [1] concerns Mus musculus. The experiment in a line: Antinociceptive activity was determined by tail flick test in mice after subcutaneous administration; IA means inactive at 1,10 or 30.0 mg/kg. Type of experiment: functional, organism-based. Also on record: dose 30 mg/kg. An outline of the steps:
(§1)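 Mice were dosed subcutaneously. Antinociceptive […] is given in mg/kg with 95% confidence limits.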

The test system of experiment [2] is Mus musculus. The experiment in a line: Compound administered subcutaneously was evaluated for antinociceptive activity determined by p-phenylquinone-writhing test in mice. To be noted: sc. It counts as functional. Summed up:
as §1
(In writhing tests, fewer writhes than in controls are read as antinociception.)

Experiment [3] deals with Mus musculus. The experiment in a line: Compound administered subcutaneously was evaluated for Opioid antagonist activity versus morphine by tail flick antagonism test in mice 95% confidence limits are in brackets. Type of experiment: functional. Summed up: (§2)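 Mouse tail-flick test run against morphine, with test agent given subcutaneously. Antagonist AD50 is given in mg/kg with 95% confidence limits.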

Another experiment deals with Mu-type opioid receptor (Rattus norvegicus, UniProt P33535). The experiment in a line: Compound administered subcutaneously was evaluated for inhibition constant measured as the displacement of [3H]DAGO from rat brain. Summed up: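 Membranes from adult male Sprague-Dawley rat whole brain minus cerebellum, washed in 20 mM potassium phosphate pH 7.4, about 1 mg protein per tube. [³H]DAGO was added from a 2 nM solution. Nonspecific binding was defined with 10 μM naloxone (final). Incubation 45 min at 25 °C, then glass-fibre filtration and scintillation counting. Ki was derived by Cheng–Prusoff.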
(Displacement assays read how much labelled ligand stays bound in the presence of the test substance.)

The subject of experiment [4] is Mus musculus. Description: Compound administered subcutaneously was evaluated for opioid antagonist activity versus morphine by tail flick antagonism test in mice. It counts as functional. An outline of the steps:
as §2

For experiment [5], the system named is Mus musculus. The experiment in a line: Antinociceptive activity was determined by hot plate test in mice after subcutaneous administration at 50 mg/kg. It counts as functional. An outline of the steps: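 Mouse hot-plate assay with subcutaneous dosing. Activity is reported as percent effect at a single 50 mg/kg dose.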
A general note: In hot-plate and tail-flick tests a longer latency is read as antinociception.

The test system of experiment [6] is Mus musculus. Description: Antinociceptive activity was determined by p-phenylquinone-writhing test in mice after subcutaneous administration; I means inactive at 1,10 or 30.0 mg/kg. Type of experiment: functional, organism-based. Also on record: dose 30 mg/kg. An outline of the steps:
as §1

Experiment [7] concerns Mus musculus. The experiment in a line: Antinociceptive activity was determined by tail flick test in mice after subcutaneous administration; I means inactive at 1,10 or 30.0 mg/kg. It counts as functional, organism-based. Also on record: dose 30 mg/kg. An outline of the steps: as §1
In experiment [8] the test system is Mus musculus. Description: Compound administered subcutaneously was evaluated for Opioid antagonist activity versus morphine by tail flick antagonism test in mice. It counts as functional. An outline of the steps: as §2
Experiment [9] deals with Mus musculus. Description: Antinociceptive activity was determined by hot plate test in mice after subcutaneous administration;IA means inactive at 1,10 or 30.0 mg/kg. Type of experiment: functional, organism-based. Also on record: dose 30 mg/kg. An outline of the steps: as §1
Experiment [10] has as its system Mus musculus. Description: Antinociceptive activity was determined by p-phenylquinone-writhing test in mice after subcutaneous administration. It counts as functional. The following applies: sc. An outline of the steps: as §1

Sequence of Mu-type opioid receptor (P33535 whole entry): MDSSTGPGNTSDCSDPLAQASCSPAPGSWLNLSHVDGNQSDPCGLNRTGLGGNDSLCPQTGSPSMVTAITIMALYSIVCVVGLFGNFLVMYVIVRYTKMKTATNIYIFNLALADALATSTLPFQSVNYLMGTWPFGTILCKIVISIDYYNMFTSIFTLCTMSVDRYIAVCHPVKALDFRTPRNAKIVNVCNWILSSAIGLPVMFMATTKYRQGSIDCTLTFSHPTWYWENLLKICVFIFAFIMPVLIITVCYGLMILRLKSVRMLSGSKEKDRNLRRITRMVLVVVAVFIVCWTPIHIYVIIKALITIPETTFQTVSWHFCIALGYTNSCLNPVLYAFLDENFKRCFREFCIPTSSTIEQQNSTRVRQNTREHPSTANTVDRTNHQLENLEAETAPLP

Turning to `C=CCN1CC[C@]23c4c5ccc(O)c4O[C@H]2[C@@H](O)C=C[C@H]3[C@H]1C5.Cl` [NALORPHINE HYDROCHLORIDE], the ED50 result with Mus musculus [1] is “inactive”. This compound came in with a 50% effective dose (ED50) with Mus musculus [2] of 0.6 mg/kg. In the experiment on Mus musculus [3], the AD50 was found to be 2.6 mg/kg. At Mu-type opioid receptor, this compound registered a Ki of 2 nM.

With `CN1CC=C(c2cccc(O)c2)[C@@]2(C)CCC[C@@H]12`, in the experiment on Mus musculus [4], the AD50 stood at 1.7 mg/kg. The compound also yielded an Effect in the experiment with Mus musculus [5] of 40%. In addition, the ED50 result in the experiment on Mus musculus [6] and with Mus musculus [7] was “inactive” in each case. Besides, the inhibition constant (Ki) on Mu-type opioid receptor is 81 nM.

`CC[C@]12CCC[C@H]1N(C)CC=C2c1cccc(O)c1`: the AD50 in the experiment on Mus musculus [8] is 2.1 mg/kg. Also, the ED50 entry with Mus musculus [9] and with Mus musculus [1] was “inactive” in each case. In addition, it took a dose of 35.5 mg/kg to reach the 50% effect level with Mus musculus [10] (ED50). At Mu-type opioid receptor, this compound gave an inhibition constant Ki of 84 nM.

For orientation: ED50 means the dose that gives a 50% effect, or the effect in half of the subjects. For orientation: Ki means the equilibrium dissociation constant of an inhibitor or competing ligand from its target.
